This is one part of a sample in which hits are shown more often than they occur.
Hsp70 activator – switches on Hsp70 transcription; 200,000 tested, 0.04% active; activation, % at 10 µM; AID 1203; HeLa Hsp70 promoter luciferase reporter, luminescence; scaled: vehicle 0, proteasome-inhibitor control 100%;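 active = activation above the mean across all tested compounds plus 3 SD, cutoff set per campaign, cut at about 5.5% in these data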
HSF1 inh – HSF1 inhibition; activity change, negative = inhibition, % at 7.5 µM (by protocol); 300,000 tested, 0.77% active; NIH3T3-HGL HSE-luciferase, MG132-induced, luminescence 8 h; stronger effect = lower value;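 active = more than half of replicate wells show activity change below -50%, luminescence cut by over half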;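 also: luciferase reports HSF-1 transcriptional activity via heat shock element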
HSF1 activator – increases HSF-1 driven luciferase reporter signal | NIH3T3-HGL HSF-1 luciferase reporter, MG132, 8 h; 100% = twice DMSO control signal | activation, % at 9 µM | 300,000 tested, 1.7% active | AID 504408;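 active = mean replicate activation of at least 50% with a set share of replicates each reaching 50%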
L major viab – reduces viability of Leishmania major promastigotes; resazurin fluorescence viability; inhibition, % at 10 µM; 200,000 tested, 9% active; in the data active = inhibition above about 50%;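 also: promastigotes grown with compound for 44 hours at 28 °C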
T cruzi repl – T. cruzi replication inhibition. AID 1885. T. cruzi beta-gal in NIH3T3, luminescence, 90 h. inhibition, % (test concentration not listed). 300,000 tested, 1.4% active;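 active = mean inhibition across valid replicates above about 55%, limit read from the data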;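 also: signal also drops with host cell toxicity which is not excluded here; higher percent means less beta-gal luminescence so fewer parasites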
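System – NIH/3T3 host cells with β-galactosidase reporter T. cruzi · Doses – single 50 nL compound addition per well in DMSO · Reagent – 5000 T. cruzi trypomastigotes/well · Medium – Low-serum DMEM with 2% FBS · Timing – ≥90 h infection period, 3 h prior cell attachment · Evaluation – parasite load inhibition, % · Technique – GalScreen luminescence, 60 min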
Of the large screens only hits and unclear results are named; the others gave an inactive call.

O=C(Cn1c(-c2ccccc2)c[n+]2ccsc12)c1ccccc1	T cruzi repl 69
CC(=O)Nc1ccc(NC(=O)CN2CCN(c3cccc(C(F)(F)F)c3)CC2)cc1	none
CCOc1cc(C)ccc1OCc1nnc(SCC(=O)c2cccc([N+](=O)[O-])c2)n1CC	none
O=C(NCCc1c[nH]c2ccccc12)/C(=C\c1ccco1)NC(=O)c1ccco1	L major viab 56
CC(O)CNCCCOc1ccccc1OCc1ccccc1 (centres undefined)	L major viab 99
CC1Cc2ccccc2N1C(=O)CN1CCC(C(N)=O)CC1 (centres undefined)	none
CSc1nc(N2CCOCC2)nc2ccc(C)cc12	none (no result: Hsp70 activator, L major viab)
COc1ccc(C(=O)NCCS(=O)(=O)N(C)Cc2ccccc2)cc1	none (no result: Hsp70 activator, L major viab)
CCCN(CCC)CCCNC(=S)Nc1ccc2nc(N3CCN(C)CC3)cc(C)c2c1	L major viab 65.0, T cruzi repl 57.0
O=C(COc1cc(Cl)c(Cl)cc1Cl)NC(=O)Nc1ccc2c(c1)OCCO2	L major viab 63
Cc1ccc(NC(=O)Cc2cn(C)c3ccccc23)cc1F	none
O=C(CCc1ccccc1)NC(=S)Nc1ccccc1Br	none
CSc1cccc(NC(=S)N(Cc2ccccc2)Cc2cccnc2)c1	L major viab 96, T cruzi repl 83
COc1ccc(N(C(C)C(=O)N/N=C/c2ccc(OCC(C)C)cc2)S(C)(=O)=O)cc1 (centres undefined)	none
CSc1ccccc1NC(=O)CN1CC(C)OC(C)C1 (centres undefined)	none
Cc1c(C#N)c(NC(=O)CCl)n(Cc2cccs2)c1C	L major viab 80, T cruzi repl 61
Cc1c(C(=O)Nc2ccc(Cl)cc2)c2ccccn2c1CCc1ccncc1	HSF1 activator 66, T cruzi repl 63
CCOCCc1c(O)nc(SCC(=O)N2CCOCC2)[nH]c1=O	none (no result: Hsp70 activator, L major viab)
COc1cc(NC(=O)c2ccc(=O)[nH]n2)cc(OC)c1OC	none (no result: Hsp70 activator, L major viab)
CC1CCCN(CCC(=O)Nc2ccc3c(c2)CCC3)C1 (centres undefined)	L major viab 61.1
COc1ccc(Nc2ccc([N+](=O)[O-])cc2[N+](=O)[O-])cc1	none
O=C(CNCc1ccccc1)NCCCN1CCCC1=O	none (no result: Hsp70 activator, L major viab)
CC1Oc2ccccc2N(CC(=O)N2CCCC2)C1=O (centres undefined)	none (no result: Hsp70 activator, L major viab)
CCOc1ccccc1CN1CCNC(=O)C1CC(=O)NCc1ccccn1 (centres undefined)	none (no result: Hsp70 activator, L major viab)
O=C(Nc1ccccc1Cl)c1cccs1	none
N/C(=N/OC(=O)c1ccccc1Cl)c1ncc([N+](=O)[O-])s1	HSF1 activator 179.4 (no result: Hsp70 activator, L major viab)
CC(C)CC(=O)NC(=S)Nc1ccc(S(=O)(=O)Nc2nccs2)cc1	L major viab 55
CCCN1CCN(C(=O)c2nn(-c3ccc(OC)cc3)c(=O)c3c2c2ccccc2n3C)CC1	none
Cc1c(C#N)c(NC(=O)CCl)n(Cc2ccccc2)c1C	HSF1 activator 57, L major viab 90, T cruzi repl inconclusive
CS(=O)(=O)N(CC(=O)NCc1ccccc1)C1CCCCC1	HSF1 inh -76.7
NNc1nc2c(Cl)ccc(Cl)c2s1	L major viab 97.6
CC1CCCN(C(=O)CSc2nnc(-c3ccc(O)cc3)o2)C1 (centres undefined)	HSF1 inh -57 (no result: Hsp70 activator, L major viab)
CCCCNC(=O)Nc1ccc(C2SCCS2)cc1	HSF1 activator 69 (no result: Hsp70 activator, L major viab)
COCC(=O)Nc1ccc(Nc2ccccc2)cc1	none
CCOCCCNC(=O)/C(C#N)=C/c1ccc(Cl)c([N+](=O)[O-])c1	L major viab 100
Cc1nc(N2CCCCC2)c2c(C)c(C(=O)Nc3ccc4c(c3)OCCO4)sc2n1	none (no result: Hsp70 activator, L major viab)
COc1cccc(/C=C/C(=O)c2cccc([N+](=O)[O-])c2)c1	L major viab 97.5
Cc1oc(/C=N/NC(=O)CC2(C)OCCO2)cc1Br	HSF1 inh -53.2
CCCN(CCC)C1=CC(=[N+]2CCCC2)CC(C)(C)C1	L major viab 100, T cruzi repl 60
CCOc1ccc(NS(=O)(=O)c2ccc(NC(=S)NC(=O)CC(C)C)cc2)cc1	L major viab 98
CCN1C(=O)[C@H]2[C@@H](c3ccc(Cl)cc3)N3C(=O)CN(CC4CC4)C(=O)[C@@]3(C)[C@H]2C1=O	none (no result: Hsp70 activator, L major viab)
O=S(=O)(O)c1nc2ccccc2[nH]1	none (no result: Hsp70 activator, L major viab)
FC(F)(F)c1cccc(-c2cc(C3CCNCC3)[nH]n2)c1	T cruzi repl 56 (no result: Hsp70 activator, L major viab)
O=C(/C=C/c1ccc(Cl)cc1)N(c1ccccn1)C1CCCCC1	L major viab 83
Cc1ccc(S(=O)(=O)Nc2ccccc2-c2ccccc2NS(=O)(=O)c2ccc(C)cc2)cc1	L major viab 96
O=C(Nc1nc(-c2nc3ccccc3s2)cs1)c1ccc(S(=O)(=O)N2CCOCC2)cc1	L major viab 52
COc1ccc(S(=O)(=O)NCC(=O)N(Cc2ccco2)C(C(=O)NC(C)(C)C)C(C)C)cc1 (centres undefined)	none (no result: Hsp70 activator, L major viab)
O=C(Nc1nccs1)c1ccc(-c2ccc(Cl)cc2)o1	HSF1 activator 56.6
CCN(CC)c1ccc(/C=N/NC(=S)NC)c(O)c1	L major viab 83
Cc1ccc(NC(=O)N2CCCC2C(=O)Nc2ccc3c(c2)OCCO3)cc1 (centres undefined)	none (no result: Hsp70 activator, L major viab)
Cc1c(NC(=O)c2ccc(N3CCCC3)c([N+](=O)[O-])c2)cccc1-c1nc2ccccc2s1	L major viab 71
COc1ccc(C(=O)N/N=C/c2ccccc2C(=O)O)cc1OC	none (no result: Hsp70 activator, L major viab)
COc1ccccc1CNC(=O)c1nccnc1CO	none (no result: Hsp70 activator, L major viab)
COc1ccc(/C=N/NC(=O)CNC(=O)c2ccc3c(c2)OCCO3)c(C(=O)O)c1OC	none (no result: Hsp70 activator, L major viab)
Cc1ccc(/C=[N+](\[O-])c2ccccc2C)o1	none (no result: Hsp70 activator, L major viab)
O=C(NCCCN1CCN(c2cccc(Cl)c2)CC1)c1ccc(N2CCCC2=O)cc1	L major viab 97
CNCc1ccccc1OCC(=O)Nc1ccccc1	none
Cc1c(/C(O)=C2/C(=O)C(=O)N(Cc3cccnc3)C2c2cccs2)cnn1-c1ccccc1 (centres undefined)	HSF1 inh -64
CCCCCCOc1ccc(/C(C)=N/NC2=NCCN2)cc1[N+](=O)[O-]	HSF1 activator inconclusive, L major viab 100, T cruzi repl 66
S=c1[nH]nc(-c2ccccn2)n1/N=C/c1cccc2ccccc12	L major viab 50.0
CC(=O)Nc1ccc(OCC(O)Cn2c3ccccc3c3ccccc32)cc1 (centres undefined)	L major viab 85.2
Fc1cccc(F)c1CSc1nc2ccccc2[nH]1	L major viab 100
CC(C)(C)n1nc(-c2ccc(F)cc2)c2c(N)ncnc21	T cruzi repl 57.3
CCOC(=O)c1cc(S(=O)(=O)N2CCC(C)CC2)cn1C	none (no result: Hsp70 activator, L major viab)
CN(CC(=O)Nc1ccc(F)cc1)C(=O)COC(=O)c1cc(S(=O)(=O)N(C)C)ccc1N1CCCC1	HSF1 inh -68 (no result: Hsp70 activator, L major viab)
CN(C)S(=O)(=O)N(CC(=O)Nc1ccc(S(=O)(=O)N2CCCC2)cc1)c1ccccc1	none (no result: Hsp70 activator, L major viab)
